Test results from ChEMBL document CHEMBL1121663, “(Acylaryloxy)acetic acid diuretics. 3. 2,3-Dihydro-5-acyl-2-benzofurancarboxylic acids, a new class of uricosuric diuretics” (1981).
Values joined by “and” are separate entries in the source; they are usually repeats but may differ in a detail not shown here. Equal entries are not always repeated.

What was measured:
[1] = tested on: Pan troglodytes; experiment: Compound was tested for natriuretic activity in chimpanzee at 5 mg/kg dose activity is measured as microequivalent of Na+/minute; muequiv of Na+/min; type: functional
Summary of the method: (§1)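 Inulin iv gave GFR; urate and inulin clearances and Na+, K+, Cl- excretion were measured by AutoAnalyzer. Controls were three 20-min periods; compound was given orally in aqueous solution via nasal catheter. Response was the mean of eight 15-20 min periods, reported as treatment minus control from single experiments.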

[2] = tested on: Canis familiaris; experiment: Compound was tested for diuretic activity in dogs at 5 mg/kg dose after intravenous administration measured as microequivalent of Cl-/minute; 5/102 (Control/Drug treated); type: functional, Canis lupus familiaris, Urine
Summary of the method: (§2)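 Intravenous dog clearance study. A priming iv injection of 1.5 mL/kg isoosmotic pH 7.4 phosphate buffer (20 mg PO4/kg) was given first. This was followed by infusion of 3 mL/min pH 7.4 buffer containing 4% mannitol (6.9 mg PO4/min) throughout the experiment. Urinary Na+, K+ and Cl- were measured by standard methods. Each value is the mean of the two highest consecutive 15-min collections.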

[3] = tested on: Canis familiaris; experiment: Compound was tested for diuretic activity in dogs at 5 mg/kg dose after intravenous administration measured as microequivalent of K+/minute; 6/36 (Control/Drug treated); type: functional, Canis lupus familiaris, Urine; summary of the method: as §2
[4] = tested on: Canis familiaris; experiment: Compound was tested for diuretic activity in dogs at 5 mg/kg dose after intravenous administration measured as microequivalent of Na+/minute; 20/108 (Control/Drug treated); type: functional, Canis lupus familiaris, Urine
[5] = tested on: Rattus norvegicus; experiment: Natriuretic activity in rats at 27 mg/kg of dosage; mequiv of Na; type: functional
Summary of the method: (§3)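 Rats housed three per metabolism cage received placebo vehicle or compound as a suspension in a final volume of 5.0 mL orally, with placebo groups run concurrently. Urine was collected over 0–5 h and analysed for Na+, K+ and Cl− by standard methods. Values are mequiv per cage, given as geometric means of three cages per dose level.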

[6] = tested on: Rattus norvegicus; experiment: Natriuretic activity in rats at 3 mg/kg of dosage; mequiv of Na; type: functional; summary of the method: as §3
[7] = tested on: Rattus norvegicus; experiment: Natriuretic activity in rats at 81 mg/kg of dosage; mequiv of Na; type: functional; summary of the method: as §3
[8] = tested on: Rattus norvegicus; experiment: Natriuretic activity in rats at 9 mg/kg of dosage; mequiv of Na; type: functional; summary of the method: as §3
[9] = Compound was tested for natriuretic activity in chimpanzee at 5 mg/kg dose activity is measured as ratio of clearance of urate / […]; Curate/Cinulin; type: functional; summary of the method: as §1
[10] = tested on: Canis familiaris; experiment: Compound was tested for diuretic activity in dogs at 5 mg/kg dose after oral administration measured as microequivalent of Cl-/minute; type: functional, Canis lupus familiaris, Urine
Summary of the method: (§4)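 Oral dog test: water loading (250 mL po, then 500 mL 1 h later). One hour later bladders were emptied by catheter and compound or placebo given in gelatin capsules. Dogs were kept in metabolism cages. Voided urine plus catheterized bladder urine was pooled at 5 h, and Na+, K+ and Cl- were measured by standard methods. Geometric means are reported.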

[11] = tested on: Canis familiaris; experiment: Compound was tested for diuretic activity in dogs at 5 mg/kg dose after oral administration measured as microequivalent of K+/minute; type: functional, Canis lupus familiaris, Urine; summary of the method: as §4
[12] = tested on: Canis familiaris; experiment: Compound was tested for diuretic activity in dogs at 5 mg/kg dose after oral administration measured as microequivalent of Na+/minute; type: functional, Canis lupus familiaris, Urine; summary of the method: as §4
[13] = tested on: Canis familiaris; experiment: Compound was tested for diuretic activity in dogs at 5 mg/kg dose after intravenous administration measured as microequivalent of Na+/minute; 13/565 (Control/Drug treated); type: functional, Canis lupus familiaris, Urine
[14] = tested on: Canis familiaris; experiment: Compound was tested for diuretic activity in dogs at 5 mg/kg dose after intravenous administration measured as microequivalent of K+/minute; 9/46 (Control/Drug treated); type: functional, Canis lupus familiaris, Urine; summary of the method: as §2
[15] = tested on: Canis familiaris; experiment: Compound was tested for diuretic activity in dogs at 5 mg/kg dose after intravenous administration measured as microequivalent of Cl-/minute; 2/612 (Control/Drug treated); type: functional, Canis lupus familiaris, Urine; summary of the method: as §2
[16] = tested on: Canis familiaris; experiment: Compound was tested for diuretic activity in dogs at 5 mg/kg dose after intravenous administration, activity is expressed as urine volume; 0.6/6; type: functional, Canis lupus familiaris
[17] = tested on: Rattus norvegicus; experiment: Compound was tested for natriuretic activity in rats at 27 mg/kg of dosage; type: functional; summary of the method: as §3
[18] = tested on: Canis familiaris; experiment: Diuretic activity in dogs following 5 mg/kg oral administration.
[19] = tested on: Canis familiaris; experiment: Compound was tested for diuretic activity in dogs at 5 mg/kg dose after intravenous administration measured as microequivalent of Cl-/minute (Control/Drug treated); type: functional, Canis lupus familiaris, Urine; conditions: in the assay text read “oral” for “intravenous”
[20] = tested on: Canis familiaris; experiment: Compound was tested for diuretic activity in dogs at 5 mg/kg dose after intravenous administration measured as microequivalent of K+/minute (Control/Drug treated); type: functional, Canis lupus familiaris, Urine; conditions: in the assay text read “oral” for “intravenous”
[21] = tested on: Canis familiaris; experiment: Compound was tested for diuretic activity in dogs at 5 mg/kg dose after oral administration, activity is expressed as urine volume
[22] = tested on: Canis familiaris; experiment: Compound was tested for diuretic activity in dogs at 5 mg/kg dose after oral administration measured as microequivalent of Na+/minute
[23] = tested on: Canis familiaris; experiment: Compound was tested for diuretic activity in dogs at 5 mg/kg dose after intravenous administration, activity is expressed as urine volume; 1/6; type: functional, Canis lupus familiaris
[24] = tested on: Canis familiaris; experiment: Compound was tested for diuretic activity in dogs at 5 mg/kg dose after intravenous administration measured as microequivalent of Cl-/minute; 12/586 (Control/Drug treated); type: functional, Canis lupus familiaris, Urine; summary of the method: as §2
[25] = tested on: Canis familiaris; experiment: Compound was tested for diuretic activity in dogs at 5 mg/kg dose after intravenous administration measured as microequivalent of K+/minute; 4/54 (Control/Drug treated); type: functional, Canis lupus familiaris, Urine; summary of the method: as §2
[26] = tested on: Pan troglodytes; experiment: Compound was tested for natriuretic activity in chimpanzee at 5 mg/kg dose activity is measured as microequivalent of Na+/m; muequiv of Na+/minute; type: functional; summary of the method: as §1
[27] = tested on: Canis familiaris; experiment: Compound was tested for diuretic activity in dogs at 5 mg/kg dose after intravenous administration activity is measured as microequivalent of Cl-/minute (Control/Drug treated); type: functional, Canis lupus familiaris, Urine; conditions: in the assay text read “oral” for “intravenous”
[28] = tested on: Canis familiaris; experiment: Compound was tested for diuretic activity in dogs at 5 mg/kg dose after intravenous administration measured as microequivalent of Na+/minute; 52/264 (Control/Drug treated); type: functional, Canis lupus familiaris, Urine
[29] = tested on: Canis familiaris; experiment: Compound was tested for diuretic activity in dogs at 5 mg/kg dose after intravenous administration measured as microequivalent of Cl-/minute; 16/271 (Control/Drug treated); type: functional, Canis lupus familiaris, Urine; summary of the method: as §2
[30] = tested on: Canis familiaris; experiment: Compound was tested for diuretic activity in dogs at 5 mg/kg dose after intravenous administration measured as microequivalent of K+/minute; 6/18 (Control/Drug treated); type: functional, Canis lupus familiaris, Urine; summary of the method: as §2
[31] = tested on: Canis familiaris; experiment: Compound was tested for diuretic activity in dogs at 5 mg/kg dose after intravenous administration, activity is expressed as urine volume; 1/2; type: functional, Canis lupus familiaris
[32] = tested on: Canis familiaris; experiment: Compound was tested for diuretic activity in dogs at 5 mg/kg dose after intravenous administration measured as microequivalent of Na+/minute; 5/95 (Control/Drug treated); type: functional, Canis lupus familiaris, Urine
[33] = tested on: Canis familiaris; experiment: Compound was tested for diuretic activity in dogs at 5 mg/kg dose after intravenous administration measured as microequivalent of Cl-/minute; 4/72 (Control/Drug treated); type: functional, Canis lupus familiaris, Urine; summary of the method: as §2
[34] = tested on: Canis familiaris; experiment: Compound was tested for diuretic activity in dogs at 5 mg/kg dose after intravenous administration measured as microequivalent of K+/minute; 6/37 (Control/Drug treated); type: functional, Canis lupus familiaris, Urine; summary of the method: as §2
[35] = tested on: Rattus norvegicus; experiment: Compound was tested for natriuretic activity in rats at 3 mg/kg of dosage; mequiv of Na+ x 100/cage; type: functional; summary of the method: as §3
[36] = tested on: Canis familiaris; experiment: Diuretic activity in dogs following 5 mg/kg i.v. administration.; type: functional, Canis lupus familiaris, Urine; conditions: route intravenous
[37] = tested on: Canis familiaris; experiment: Compound was tested for diuretic activity in dogs at 5 mg/kg dose after intravenous administration, activity is expressed as urine volume; 0.6/1.3; type: functional, Canis lupus familiaris
[38] = tested on: Canis familiaris; experiment: Compound was tested for diuretic activity in dogs at 5 mg/kg dose after intravenous administration measured as microequivalent of Cl-/minute; 6/70 (Control/Drug treated); type: functional, Canis lupus familiaris, Urine; summary of the method: as §2
[39] = tested on: Canis familiaris; experiment: Compound was tested for diuretic activity in dogs at 5 mg/kg dose after intravenous administration measured as microequivalent of K+/minute; 10/18 (Control/Drug treated); type: functional, Canis lupus familiaris, Urine; summary of the method: as §2

O=C(Cc1ccccc1)c1cc2c(c(Cl)c1Cl)OC(C(=O)O)C2 (stereo not given)
Oral activity [1]: 513 | Cl- excretion [2]: 102 µequiv/min | K+ excretion [3]: 36 µequiv/min | Na+ excretion [4]: 108 µequiv/min | Oral activity [5]: 126 | Oral activity [6]: 25 | Oral activity [7]: 173 | Oral activity [8]: 80 | Ratio [9]: 0.315

O=C(O)C1Cc2cc(Cc3cccs3)c(Cl)c(Cl)c2O1 (stereo not given)
Oral activity [1]: 206 | Oral activity [10]: 40.6 | Oral activity [11]: 7.4 | Oral activity [12]: 30.1 | Na+ excretion [13]: 565 µequiv/min | K+ excretion [14]: 46 µequiv/min | Cl- excretion [15]: 612 µequiv/min | Urine volume [16]: 0.6 mL/min | Oral activity [17]: 19 | Oral activity [6]: 7 | Oral activity [7]: 21 | Oral activity [8]: 19 | Ratio [9]: 0.185 | Urine volume [18]: 433 mL

O=CC1Cc2cc(C(=O)c3cccs3)c(Cl)c(Cl)c2O1 (stereo not given)
Oral activity [10]: 21.6 | Oral activity [11]: 3.1 | Oral activity [12]: 16.3 | Oral activity [19]: 21.6 | Oral activity [20]: 3.1 | Oral activity [5]: 107 | Oral activity [6]: 74 | Oral activity [7]: 144 | Oral activity [8]: 84 | Urine volume [18]: 337 mL | Oral activity [21]: 337 mL | Oral activity [22]: 16.3

O=C(O)C1Cc2cc(C(O)c3cccs3)c(Cl)c(Cl)c2O1 (stereo not given)
Urine volume [23]: 1 mL/min | Cl- excretion [24]: 586 µequiv/min | K+ excretion [25]: 54 µequiv/min | Oral activity [5]: 80 | Oral activity [6]: 25 | Oral activity [7]: 180 | Oral activity [8]: 40 | Ratio [9]: 0.15 | Oral activity [26]: 550

CCOC(=O)C1Cc2cc(C(=O)c3cccs3)c(Cl)c(Cl)c2O1 (stereo not given)
Oral activity [10]: 8.7 | Oral activity [11]: 1.6 | Oral activity [12]: 7.7 | Oral activity [27]: 8.7 | Oral activity [20]: 1.6 | Oral activity [5]: 128 | Oral activity [6]: 76 | Oral activity [7]: 167 | Oral activity [8]: 87 | Urine volume [18]: 166 mL | Oral activity [22]: 7.7

O=C(O)C1Cc2cc(S(=O)(=O)c3cccs3)c(Cl)c(Cl)c2O1 (stereo not given)
Oral activity [10]: 9.1 | Oral activity [11]: 1.4 | Oral activity [12]: 7.6 | Na+ excretion [28]: 264 µequiv/min | Cl- excretion [29]: 271 µequiv/min | K+ excretion [30]: 18 µequiv/min | Oral activity [5]: 44 | Oral activity [6]: 10 | Oral activity [7]: 65 | Oral activity [8]: 19 | Urine volume [18]: 246 mL

Cc1c(C(=O)c2cccs2)cc2c(c1C)OC(C(=O)O)C2 (stereo not given)
Urine volume [31]: 1 mL/min | Na+ excretion [32]: 95 µequiv/min | Cl- excretion [33]: 72 µequiv/min | K+ excretion [34]: 37 µequiv/min | Oral activity [5]: 61 | Oral activity [35]: 29 | Oral activity [7]: 71 | Oral activity [8]: 68

O=C(c1cccs1)c1cc2c(c(Cl)c1Cl)OC(C(=O)O)C2 (stereo not given)
Oral activity [1]: 1360 | Oral activity ([10]; 5 mg/kg): 24.6 and 48.5 | Oral activity ([11]; 5 mg/kg): 4.2 and 5.2 | Oral activity ([12]; 5 mg/kg): 18.7 and 37.7 | Urine volume [36]: 432 mL and 541 mL | Urine volume [37]: 0.6 mL/min | Oral activity [5]: 257 | Oral activity [6]: 175 | Oral activity [7]: 310 | Oral activity [8]: 191 | Ratio [9]: 0.34

COc1ccc(C(=O)c2cc3c(c(Cl)c2Cl)OC(C(=O)O)C3)cc1 (stereo not given)
Oral activity [10]: 17.8 | Oral activity [11]: 2.9 | Oral activity [12]: 14.4 | Cl- excretion [38]: 70 µequiv/min | K+ excretion [39]: 18 µequiv/min | Oral activity [5]: 129 | Oral activity [6]: 40 | Oral activity [7]: 194 | Oral activity [8]: 96 | Urine volume [18]: 307 mL
